Calls of active or inactive are those of the source. No cut-off for these calls is given here.
How the values were obtained:
[1] = organism: Mus musculus; assay: Induction apoptosis in mouse betaD5 cells assessed as ROS production at 10 uM/L using DCFH-DA by flow cytometry relative to control; format: functional, cell-based
Outline: (§1)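 Transgenic mouse cells exposed to compound at 10 µmol/L. ROS generation was measured by flow cytometry using the probe DCFH-DA.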

[2] = test system: B3; assay: Induction apoptosis in mouse B3 cells assessed as relative caspase activity at 10 uM/L after 2 hrs by rhodamine 110 fluorescence assay; format: functional, cell-based
Outline: (§2)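 Cells were pretreated with compound (10 µmol/L) for 2 h. The cell-permeable caspase substrate (Asp)2-rhodamine 110 (10 µmol/L) was then added for 2 h more. Caspase cleavage releases fluorescent rhodamine 110, and the read-out was mean fluorescence.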

[3] = test system: A-431; assay: Cytotoxicity against human A431 cells after 72 hrs by trypan blue assay; format: functional, cell-based; details: A-431, 72 h
Outline: (§3)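 A-431, HeLa and HL-60 cells at 4×10^4 per well, incubated 24 h. HeLa and A-431 then received fresh medium. Graded compound concentrations were added for a further 72 h at 37 °C, 5% CO2. Viability was counted by Trypan blue exclusion. IC50 is the concentration giving 50% reduction in cell number versus control: ≥3 independent experiments, triplicate samples, mean ± SD.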

[4] = test system: yA7; assay: Cytotoxicity against mouse yA7 cells after 24 to 96 hrs by MTS assay; format: functional, cell-based
Outline: (§4)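 Mouse transgenic lines plated at 10^3 cells/well and left 24 h to attach. Drugs diluted in medium were added for 24 or 96 h. CellTiter 96 AQueous One (MTS) reagent was then added for 1 h at 37 °C, with absorbance read at 490 nm. Each condition was run in quintuplicate, and cytotoxicity was expressed as percent of controls.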

[5] = test system: A2B1; assay: Cytotoxicity against mouse A2B1 cells after 24 to 96 hrs by MTS assay; format: functional, cell-based; outline: as §4
[6] = test system: HL-60; assay: Cytotoxicity against human HL60 cells after 72 hrs by trypan blue assay; format: functional, cell-based; details: HL-60, 72 h; outline: as §3
[7] = test system: B3; assay: Induction apoptosis in mouse B3 cells assessed as ROS production at 10 uM/L using DCFH-DA by flow cytometry relative to control; format: functional, cell-based; outline: as §1
[8] = test system: HeLa; assay: Cytotoxicity against human HeLa cells after 72 hrs by trypan blue assay; format: functional, cell-based; outline: as §3
[9] = test system: Craf/Cmyc; assay: Induction apoptosis in mouse Craf/Cmyc cells assessed as relative caspase activity at 10 uM/L after 2 hrs by rhodamine 110 fluorescence assay; format: functional; outline: as §2
[10] = biological target: DNA topoisomerase 2-alpha (Homo sapiens) (UniProt P11388); assay: Inhibition of human recombinant topoisomerase 2alpha-mediated relaxation of supercoiled pBR322 after 60 mins using ethidium bromide staining by agarose gel electrophoresis
Outline: (§5)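 Supercoiled pBR322 (0.25 µg) with 1 U human recombinant topoisomerase IIα and test compound, 60 min at 37 °C in 20 µl reaction buffer. Stopped with SDS/bromophenol blue/glycerol plus 50 µg/mL proteinase K, 30 min at 37 °C. Separated on 1% agarose at room temperature, ethidium bromide stained (1 µg/mL, TAE), UV-visualized.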

[11] = test system: yD12; assay: Induction apoptosis in mouse yD12 cells assessed as ROS production at 10 uM/L using DCFH-DA by flow cytometry relative to control; format: functional, cell-based; outline: as §1
[12] = organism: Mus musculus; assay: Cytotoxicity against mouse betaD5 cells after 24 to 96 hrs by MTS assay; format: functional, cell-based; outline: as §4
[13] = test system: yA3; assay: Induction apoptosis in mouse yA3 cells assessed as ROS production at 10 uM/L using DCFH-DA by flow cytometry relative to control; format: functional, cell-based; outline: as §1
[14] = test system: A2C12; assay: Induction apoptosis in mouse A2C12 cells assessed as ROS production at 10 uM/L using DCFH-DA by flow cytometry relative to control; format: functional, cell-based; outline: as §1
[15] = test system: A2C12; assay: Induction apoptosis in mouse A2C12 cells assessed as relative caspase activity at 10 uM/L after 2 hrs by rhodamine 110 fluorescence assay; format: functional, cell-based; outline: as §2
[16] = test system: yB8; assay: Induction apoptosis in mouse yB8 cells assessed as relative caspase activity at 10 uM/L after 2 hrs by rhodamine 110 fluorescence assay; format: functional, cell-based; outline: as §2
[17] = test system: yA3; assay: Cytotoxicity against mouse yA3 cells after 24 to 96 hrs by MTS assay; format: functional, cell-based; outline: as §4
[18] = test system: yD1; assay: Induction apoptosis in mouse yD1 cells assessed as ROS production at 10 uM/L using DCFH-DA by flow cytometry relative to control; format: functional, cell-based; outline: as §1
[19] = organism: Mus musculus; assay: Induction apoptosis in mouse betaD10 cells assessed as relative caspase activity at 10 uM/L after 2 hrs by rhodamine 110 fluorescence assay; format: functional, cell-based; outline: as §2
[20] = test system: yB8; assay: Cytotoxicity against mouse yB8 cells after 24 to 96 hrs by MTS assay; format: functional, cell-based; outline: as §4
[21] = test system: yA7; assay: Induction apoptosis in mouse yA7 cells assessed as ROS production at 10 uM/L using DCFH-DA by flow cytometry relative to control; format: functional, cell-based; outline: as §1
[22] = test system: A2B1; assay: Induction apoptosis in mouse A2B1 cells assessed as relative caspase activity at 10 uM/L after 2 hrs by rhodamine 110 fluorescence assay; format: functional, cell-based; outline: as §2
[23] = test system: B3; assay: Cytotoxicity against mouse B3 cells after 24 to 96 hrs by MTS assay; format: functional, cell-based; outline: as §4
[24] = test system: yD12; assay: Cytotoxicity against mouse yD12 cells after 24 to 96 hrs by MTS assay; format: functional, cell-based; outline: as §4
[25] = test system: yA3; assay: Induction apoptosis in mouse yA3 cells assessed as relative caspase activity at 10 uM/L after 2 hrs by rhodamine 110 fluorescence assay; format: functional, cell-based; outline: as §2
[26] = test system: A2C12; assay: Cytotoxicity against mouse A2C12 cells after 24 to 96 hrs by MTS assay; format: functional, cell-based; outline: as §4
[27] = organism: Mus musculus; assay: Induction apoptosis in mouse betaD10 cells assessed as ROS production at 10 uM/L using DCFH-DA by flow cytometry relative to control; format: functional, cell-based; outline: as §1
[28] = test system: yB8; assay: Induction apoptosis in mouse yB8 cells assessed as ROS production at 10 uM/L using DCFH-DA by flow cytometry relative to control; format: functional, cell-based; outline: as §1
[29] = test system: A2B1; assay: Induction apoptosis in mouse A2B1 cells assessed as ROS production at 10 uM/L using DCFH-DA by flow cytometry relative to control; format: functional, cell-based; outline: as §1
[30] = biological target: DNA topoisomerase 2-alpha (Homo sapiens) (UniProt P11388); assay: Inhibition of human recombinant topoisomerase 2alpha-mediated relaxation of supercoiled pBR322 at 100 uM after 60 mins using ethidium bromide staining by agarose gel electrophoresis; outline: as §5
[31] = test system: yD12; assay: Induction apoptosis in mouse yD12 cells assessed as relative caspase activity at 10 uM/L after 2 hrs by rhodamine 110 fluorescence assay; format: functional, cell-based; outline: as §2
[32] = test system: Craf/Cmyc; assay: Cytotoxicity against mouse Craf/Cmyc cells after 24 to 96 hrs by MTS assay; format: functional, cell-based; outline: as §4
[33] = test system: Craf/Cmyc; assay: Induction apoptosis in mouse Craf/Cmyc cells assessed as ROS production at 10 uM/L using DCFH-DA by flow cytometry relative to control; format: functional, cell-based; outline: as §1
[34] = organism: Mus musculus; assay: Induction apoptosis in mouse betaD5 cells assessed as relative caspase activity at 10 uM/L after 2 hrs by rhodamine 110 fluorescence assay; format: functional, cell-based; outline: as §2
[35] = test system: HUVEC; assay: Antiangiogenic activity in HUVEC cocultured with human PaSMC assessed as inhibition of capillary-like network formation up to 200 nM after 72 hrs; format: functional, cell-based
Outline: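 Primary HUVEC (passage 5, retrovirally labelled with RFP) and pulmonary artery vSMC (passage 5) co-seeded at 5×10^4 PaSMC plus 10×10^3 HUVEC per well in EGM-2, briefly spun at 200 g, attached 3 h. Compounds were then added at final 2–200 nM, two replicates per concentration. Networks formed over 72 h at 37 °C, 5% CO2, followed by automated imaging and image analysis of tube formation.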

[36] = test system: Nucleic Acid; assay: Binding affinity to salmon testes DNA by linear flow dichroism analysis; format: nucleic-acid assay; details: Salmonidae
Outline: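 Salmon testes DNA (1.9 × 10^-3 M) in ETN buffer (10 mM Tris, 10 mM NaCl, 1 mM EDTA, pH 7). Linear dichroism spectra were recorded at 25 °C over a range of [drug]/[DNA] ratios on a spectropolarimeter converted for LD.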

[37] = organism: Bos taurus; assay: Inhibition of calf thymus topoisomerase 1-mediated relaxation of supercoiled pBR322 at 100 uM after 60 mins using ethidium bromide staining by agarose gel electrophoresis
Outline: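 Supercoiled pBR322 (0.25 µg) with 2 U calf thymus topoisomerase I and test compound, 60 min at 37 °C in 20 µl reaction buffer. Stopped with SDS/bromophenol blue/glycerol plus 50 µg/mL proteinase K, 30 min at 37 °C. Run on 1% agarose at room temperature, stained with ethidium bromide 1 µg/mL in TAE, imaged under UV.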

[38] = test system: yD1; assay: Induction apoptosis in mouse yD1 cells assessed as relative caspase activity at 10 uM/L after 2 hrs by rhodamine 110 fluorescence assay; format: functional, cell-based; outline: as §2
[39] = organism: Mus musculus; assay: Cytotoxicity against mouse betaD10 cells after 24 to 96 hrs by MTS assay; format: functional, cell-based; outline: as §4
[40] = test system: yA7; assay: Induction apoptosis in mouse yA7 cells assessed as relative caspase activity at 10 uM/L after 2 hrs by rhodamine 110 fluorescence assay; format: functional, cell-based; outline: as §2
[41] = biological target: DNA topoisomerase 2-alpha (Homo sapiens) (UniProt P11388); assay: Inhibition of human recombinant topoisomerase 2alpha-mediated relaxation of supercoiled pBR322 at 50 uM after 60 mins using ethidium bromide staining by agarose gel electrophoresis; outline: as §5

Sequence of DNA topoisomerase 2-alpha (Homo sapiens) (P11388 whole entry): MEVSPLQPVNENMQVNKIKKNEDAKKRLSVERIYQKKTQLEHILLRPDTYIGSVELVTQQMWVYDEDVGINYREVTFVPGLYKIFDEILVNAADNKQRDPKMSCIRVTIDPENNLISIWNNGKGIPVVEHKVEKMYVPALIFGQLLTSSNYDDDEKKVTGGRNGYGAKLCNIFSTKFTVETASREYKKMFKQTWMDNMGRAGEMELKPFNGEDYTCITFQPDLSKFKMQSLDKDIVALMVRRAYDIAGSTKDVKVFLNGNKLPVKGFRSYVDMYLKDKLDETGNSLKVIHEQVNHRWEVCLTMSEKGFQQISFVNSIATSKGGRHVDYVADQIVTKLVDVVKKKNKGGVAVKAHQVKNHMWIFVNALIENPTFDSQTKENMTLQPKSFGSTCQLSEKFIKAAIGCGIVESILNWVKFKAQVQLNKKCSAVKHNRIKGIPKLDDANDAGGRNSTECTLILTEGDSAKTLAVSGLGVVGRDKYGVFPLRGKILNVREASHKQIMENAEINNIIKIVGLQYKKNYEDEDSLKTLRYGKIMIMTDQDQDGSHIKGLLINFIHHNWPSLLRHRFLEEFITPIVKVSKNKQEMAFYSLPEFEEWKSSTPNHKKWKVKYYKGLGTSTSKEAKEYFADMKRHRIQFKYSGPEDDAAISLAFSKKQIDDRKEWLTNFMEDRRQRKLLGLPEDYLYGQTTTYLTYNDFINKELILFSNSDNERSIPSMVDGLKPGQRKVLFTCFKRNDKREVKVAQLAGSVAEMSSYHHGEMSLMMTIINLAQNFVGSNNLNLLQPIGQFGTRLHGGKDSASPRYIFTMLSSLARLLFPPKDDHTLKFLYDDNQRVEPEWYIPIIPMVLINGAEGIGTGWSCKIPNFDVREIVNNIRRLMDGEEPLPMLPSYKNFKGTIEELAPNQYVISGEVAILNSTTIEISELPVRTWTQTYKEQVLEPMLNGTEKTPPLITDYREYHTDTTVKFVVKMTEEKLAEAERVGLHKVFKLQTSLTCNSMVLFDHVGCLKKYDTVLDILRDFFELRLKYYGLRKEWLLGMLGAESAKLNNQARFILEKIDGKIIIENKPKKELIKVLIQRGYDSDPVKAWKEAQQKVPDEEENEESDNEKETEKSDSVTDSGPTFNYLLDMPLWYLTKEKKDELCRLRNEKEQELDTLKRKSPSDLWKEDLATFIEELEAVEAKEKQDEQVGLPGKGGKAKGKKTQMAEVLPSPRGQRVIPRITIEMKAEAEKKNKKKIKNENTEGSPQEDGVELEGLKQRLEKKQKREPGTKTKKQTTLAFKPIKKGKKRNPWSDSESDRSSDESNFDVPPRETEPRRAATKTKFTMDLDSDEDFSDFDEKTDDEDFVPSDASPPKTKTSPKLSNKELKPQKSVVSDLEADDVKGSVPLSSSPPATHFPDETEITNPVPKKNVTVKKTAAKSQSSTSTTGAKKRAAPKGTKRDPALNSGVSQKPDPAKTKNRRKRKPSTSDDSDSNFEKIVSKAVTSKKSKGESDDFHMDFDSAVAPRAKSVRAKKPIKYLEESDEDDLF

CC[C@@]1(OC(=O)NCCN2C(=O)CCSSCCC2=O)C(=O)OCc2c1cc1n(c2=O)Cc2cc3ccccc3nc2-1
Activity [1]: inactive
Activity [2]: inactive
IC50 [3]: 2970 nM
Activity [4]: Active
Activity [5]: Active
IC50 [6]: 8.1 µM
Activity [7]: inactive
IC50 [8]: 12 µM
Activity [9]: inactive
Activity [10]: Dose-dependent effect
Activity [11]: inactive
Activity [12]: Active
Activity [13]: inactive
Activity [14]: inactive
Activity [15]: inactive
Activity [16]: inactive
Activity [17]: Active
Activity [18]: inactive
Activity [19]: inactive
Activity [20]: Active
Activity [21]: inactive
Activity [22]: inactive
Activity [23]: Active
Activity [24]: Active
Activity [25]: inactive
Activity [26]: Active
Activity [27]: inactive
Activity [28]: inactive
Activity [29]: inactive
Activity [30]: Active
Activity [31]: inactive
Activity [32]: Active
Activity [33]: inactive
Activity [34]: inactive
Activity [35]: inactive
Activity [36]: inactive
Activity [37]: inactive
Activity [38]: inactive
Activity [39]: Active
Activity [40]: inactive

CC[C@@]1(OC(=O)NCCNC(=O)CCSSCCC(=O)NCCNC(=O)O[C@]2(CC)C(=O)OCc3c2cc2n(c3=O)Cc3cc4ccccc4nc3-2)C(=O)OCc2c1cc1n(c2=O)Cc2cc3ccccc3nc2-1
IC50 [3]: 150 nM
Activity [4]: Active
Activity [5]: Active
IC50 [6]: 0.92 µM
IC50 [8]: 0.7 µM
Activity [10]: Dose-dependent effect
Activity [12]: Active
inhibition [41]: Active
Activity [17]: Active
Activity [20]: Active
Activity [23]: Active
Activity [24]: Active
Activity [26]: Active
Activity [32]: Active
Activity [36]: inactive
Activity [37]: inactive
Activity [39]: Active

From ChEMBL document CHEMBL1629436, “Synthesis and biological evaluation of new camptothecin derivatives obtained by modification of position 20” (Bioorg Med Chem, 2010)
